Measured values as given in ChEMBL document CHEMBL2062413, “Design of β-amyloid aggregation inhibitors from a predicted structural motif” (J Med Chem, 2012).
Each block holds one compound with its values, some of them ahead of it. Calls of active or inactive are those of the source. No cut-off for these calls is given here.

How the values were obtained:
[1] = Drug degradation in aqueous buffer assessed as 3,5-dichloro-2-hydroxybenzaldehyde formation up to 24 hrs by LC-MS analysis at pH 7.4; type: physicochemical; conditions: pH 7.4, 24 h
[2] = target: T1, Amyloid-beta precursor protein (Homo sapiens, UniProt P05067); experiment: Inhibition of amyloid beta42 aggregation assessed as reduction in fluorescence after 4 days by thioflavin T-based fluorometry
T1 sequence (P05067 whole entry): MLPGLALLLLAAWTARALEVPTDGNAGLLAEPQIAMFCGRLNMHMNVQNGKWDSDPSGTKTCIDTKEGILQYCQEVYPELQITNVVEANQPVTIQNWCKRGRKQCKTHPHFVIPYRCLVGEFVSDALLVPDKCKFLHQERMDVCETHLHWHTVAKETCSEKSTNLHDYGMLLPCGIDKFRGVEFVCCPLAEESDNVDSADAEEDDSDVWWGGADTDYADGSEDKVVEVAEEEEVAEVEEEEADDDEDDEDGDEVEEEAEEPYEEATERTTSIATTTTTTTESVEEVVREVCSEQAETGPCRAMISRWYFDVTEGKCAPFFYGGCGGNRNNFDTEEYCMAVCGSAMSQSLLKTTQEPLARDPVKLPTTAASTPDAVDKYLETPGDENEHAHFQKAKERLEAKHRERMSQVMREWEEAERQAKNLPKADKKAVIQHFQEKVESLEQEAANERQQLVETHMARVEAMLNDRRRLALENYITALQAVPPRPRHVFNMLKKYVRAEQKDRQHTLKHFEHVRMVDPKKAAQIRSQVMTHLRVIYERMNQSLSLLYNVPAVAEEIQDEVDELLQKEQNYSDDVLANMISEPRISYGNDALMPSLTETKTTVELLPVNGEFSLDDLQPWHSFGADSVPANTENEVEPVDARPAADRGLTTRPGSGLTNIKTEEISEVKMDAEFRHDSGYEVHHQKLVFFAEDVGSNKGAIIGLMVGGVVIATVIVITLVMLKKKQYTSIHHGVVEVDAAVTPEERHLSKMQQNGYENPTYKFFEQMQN
In short: (§1)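 Aβ42 at 25 μM was incubated with a range of compound concentrations in triplicate at 37°C with shaking for four days, read at t=0 and t=4 d. Compound was taken from a 10 mM DMSO stock diluted in PBS. Aliquots were added to 25 μM ThT in 50 mM glycine, pH 8, for 5 min, then read at ex 446/em 490 nm. IC50 was taken from % fluorescence of untreated control.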

[3] = Drug degradation in aqueous buffer assessed as (E)-N-(2-(3,5-dichloro-2-hydroxybenzylideneamino)-4-methylphenyl)benzo[b]oxirene-3-sulfonamide formation up to 24 hrs by LC-MS analysis at pH 7.4; type: physicochemical; conditions: pH 7.4, 24 h
[4] = Drug degradation in aqueous buffer assessed as N-(2-amino-4-methylphenyl)-4-chlorobenzenesulfonamide formation up to 24 hrs by LC-MS analysis at pH 7.4; type: physicochemical; conditions: pH 7.4, 24 h
[5] = target: T1, Amyloid-beta precursor protein; experiment: Inhibition of amyloid beta42 aggregation assessed as reduction in fluorescence measured immediately post-compound addition by thioflavin T-based fluorometry; in short: as §1
[6] = Inhibition of amyloid beta42 assessed as increase in amorphous aggregates at 25 uM after 4 days by […] electron microscopy
In short: (§2)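 Negative-stain TEM: 25 μM Aβ42 alone or with 25 μM compound (1:1), incubated four days at 37°C. Aliquots spotted 2 min on glow-discharged carbon-coated Formvar grids and stained with 1% uranyl acetate.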

[7] = target: T1, Amyloid-beta precursor protein; experiment: Inhibition of amyloid beta42 aggregation assessed as inhibition of fibril formation at 25 uM after 5 days by circular dichroism
In short: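 Circular dichroism: 25 μM Aβ42 alone or mixed 1:1 with 25 μM compound, incubated at 37°C with orbital shaking at 200 rpm. Spectra taken every 24 h for 5 days at 37°C in a 1-mm cell, 190–260 nm, 0.2-nm resolution, 1-nm bandwidth, background-subtracted and averaged. Compound dissolved to 10 mM in NaOH, then diluted in PBS.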

PC-12 = experiment: Cytotoxicity against rat PC12 cells assessed as reduction in cell viability at 50 uM after 48 hrs by MTT assay; type: cell-based; conditions: pc-12, 48 h
[8] = Inhibition of amyloid beta42 assessed as decrease in mature fibril formation at 25 uM after 4 days by […] electron microscopy; in short: as §2
[9] = Drug degradation in aqueous buffer assessed as N-(2-amino-4-methylphenyl)benzo[b]oxirene-3-sulfonamide formation up to 24 hrs by LC-MS analysis at pH 7.4; type: physicochemical; conditions: pH 7.4, 24 h

SMILES: Cc1ccc(NS(=O)(=O)c2ccc3c(c2)O3)c(/N=C/c2cc(Cl)cc(Cl)c2O)c1
Drug degradation [3]: Active

SMILES: Cc1ccc(NS(=O)(=O)c2ccc(Cl)cc2)c(N)c1
Drug degradation [4]: Active | IC50 [5]: 30 µM | IC50 [2]: 23 µM | inhibition [2]: Dose-dependent effect

SMILES: Cc1ccc(NS(=O)(=O)c2ccc(Cl)cc2)c(/N=C/c2cc(Cl)cc(Cl)c2O)c1
inhibition [6]: Active | inhibition [7]: Active | IC50 [5]: 62 µM | Activity (PC-12): 40% | IC50 [2]: 13 µM | inhibition [2]: Dose-dependent effect | inhibition [8]: Active

Now from value to compound:

Drug degradation [1]: Active | inhibition [2]: inactive
SMILES: O=Cc1cc(Cl)cc(Cl)c1O

Drug degradation [9]: Active
SMILES: Cc1ccc(NS(=O)(=O)c2ccc3c(c2)O3)c(N)c1
